Results as given in ChEMBL document CHEMBL4033657, “N-Aryl-N'-ethyleneaminothioureas effectively inhibit acetylcholinesterase 1 from disease-transmitting mosquitoes” (Eur J Med Chem, 2017).
Active and inactive are the calls of the source. The rule behind the calls is not given here.

Tests used:
[1] = molecular target: T1, Acetylcholinesterase (Homo sapiens, UniProt P22303); test: Inhibition of recombinant human AChE expressed in HEK293F cells using acetylthiocholine iodide as substrate measured over 60 secs by Ellman's method; design: species or system HEK293
[2] = test system: Aedes aegypti; test: (§1) Inhibition of recombinant full length Aedes aegypti AChE1 expressed in baculovirus-infected Sf9 insect cells using acetylthiocholine iodide as substrate measured over 60 secs by Ellman's method
In short: (§2)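 Secreted, non-purified recombinant enzyme in growth medium, tested as enzyme source. Ellman assay at 30 °C in 0.1 M phosphate buffer pH 7.4 with 0.2 mM DTNB and 1 mM acetylthiocholine iodide; A412 followed over 60 s. Compound (100 mM DMSO stock) tested at eight concentrations, maximum 1 mM. Activity set relative to eight uninhibited controls per plate; IC50 from three-parameter variable-slope fit; 2-3 independent replicates.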

[3] = as §1; in short: as §2
[4] = test system: Aedes aegypti; test: Insecticidal activity against five days old adult Aedes aegypti Mombasa assessed as mortality at 1 nmol applied topically on upper part of pronotum after 24 hrs; format: functional
[5] = molecular target: Acetylcholinesterase (Anopheles gambiae, UniProt Q869C3, G122S); test: Inhibition of recombinant full length Anopheles gambiae AChE1 G122S mutant expressed in baculovirus-infected Sf9 insect cells using acetylthiocholine iodide as substrate measured over 60 secs by Ellman's method
[6] = test system: Aedes aegypti; test: Insecticidal activity against five days old adult Aedes aegypti Mombasa assessed as mortality at 0.2 nmol applied topically on upper part of pronotum after 24 hrs; format: functional
[7] = molecular target: Acetylcholinesterase (Anopheles gambiae) (UniProt Q869C3); test: Inhibition of recombinant full length Anopheles gambiae AChE1 expressed in baculovirus-infected Sf9 insect cells at 1 mM using acetylthiocholine iodide as substrate measured over 60 secs by Ellman's method; in short: as §2
[8] = test system: Aedes aegypti; test: Insecticidal activity against five days old adult Aedes aegypti Mombasa assessed as mortality at 100 mM applied topically on upper part of pronotum after 48 hrs (reference value: 7 to 8%); format: functional; details: topical
[9] = test system: Anopheles gambiae; test: Insecticidal activity against five days old adult Anopheles gambiae Kisumu assessed as mortality at 10 mM applied topically on upper part of pronotum after 24 hrs (reference value: 8 to 16%); format: functional; details: topical
[10] = test system: Anopheles gambiae; test: Insecticidal activity against five days old adult Anopheles gambiae Kisumu assessed as mortality at 10 nmol applied topically on upper part of pronotum after 24 hrs; format: functional
[11] = test system: Anopheles gambiae; test: Insecticidal activity against five days old adult Anopheles gambiae Kisumu assessed as mortality at 2 mM applied topically on upper part of pronotum after 48 hrs (reference value: 13 to 38%); format: functional; details: topical
[12] = molecular target: T2, Acetylcholinesterase (Anopheles gambiae, UniProt Q869C3); test: Inhibition of AChE1 in Anopheles gambiae body extract using acetylthiocholine iodide as substrate measured over 60 secs by Ellman's method
[13] = molecular target: T2, Acetylcholinesterase; test: Inhibition of AChE1 in Anopheles gambiae head extract using acetylthiocholine iodide as substrate measured over 60 secs by Ellman's method
[14] = test system: Anopheles gambiae; test: Insecticidal activity against five days old adult Anopheles gambiae Kisumu assessed as mortality at 100 mM applied topically on upper part of pronotum after 24 hrs (reference value: 9 to 10%); format: functional; details: topical
[15] = test system: Anopheles gambiae; test: Insecticidal activity against five days old adult Anopheles gambiae Kisumu assessed as mortality at 2 mM applied topically on upper part of pronotum after 24 hrs (reference value: 3 to 17%); format: functional; details: topical
[16] = test system: Anopheles gambiae; test: Insecticidal activity against five days old adult Anopheles gambiae Kisumu assessed as mortality at 0.2 nmol applied topically on upper part of pronotum after 24 hrs; format: functional
[17] = test system: Anopheles gambiae; test: Insecticidal activity against 3rd instar larvae of Anopheles gambiae Kisumu assessed as mortality at 50 uM administered via de-chlorinated tap water after 48 hrs; format: functional
[18] = test system: Aedes aegypti; test: Insecticidal activity against five days old adult Aedes aegypti Mombasa assessed as mortality at 2 mM applied topically on upper part of pronotum after 48 hrs (reference value: 3 to 12%); format: functional; details: topical
[19] = test system: Aedes aegypti; test: Insecticidal activity against 3rd instar larvae of Aedes aegypti Mombasa assessed as mortality at 500 uM administered via de-chlorinated tap water after 24 hrs; format: functional
In short: (§3)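 Kenyan strains were reared at 27-28 °C, about 80% humidity, 12/12 h light. Per compound and concentration, 25 third-instar larvae were placed in 100 ml de-chlorinated water containing the compound and kept under insectary conditions. The negative control was plain water; the positive control was propoxur at 25 µM. Mortality was scored at 24 h; 75 treated and 50 control larvae in total.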

[20] = test system: Aedes aegypti; test: Insecticidal activity against five days old adult Aedes aegypti Mombasa assessed as mortality at 2 mM applied topically on upper part of pronotum after 24 hrs (reference value: 2 to 10%); format: functional; details: topical
[21] = test system: Anopheles gambiae; test: Insecticidal activity against five days old adult Anopheles gambiae Kisumu assessed as mortality at 10 mM applied topically on upper part of pronotum after 48 hrs (reference value: 14 to 22%); format: functional; details: topical
[22] = test system: Aedes aegypti; test: Insecticidal activity against five days old adult Aedes aegypti Mombasa assessed as mortality at 10 mM applied topically on upper part of pronotum after 48 hrs (reference value: 3 to 15%); format: functional; details: topical
[23] = test system: Aedes aegypti; test: Insecticidal activity against five days old adult Aedes aegypti Mombasa assessed as mortality at 10 mM applied topically on upper part of pronotum after 24 hrs (reference value: 3 to 15%); format: functional; details: topical
[24] = test system: Anopheles gambiae; test: Insecticidal activity against 3rd instar larvae of Anopheles gambiae Kisumu assessed as mortality at 500 uM administered via de-chlorinated tap water after 24 hrs; format: functional; in short: as §3
[25] = test system: Anopheles gambiae; test: Insecticidal activity against five days old adult Anopheles gambiae Kisumu assessed as mortality at 1 nmol applied topically on upper part of pronotum after 24 hrs; format: functional
[26] = test system: Anopheles gambiae; test: Insecticidal activity against 3rd instar larvae of Anopheles gambiae Kisumu assessed as mortality at 500 uM administered via de-chlorinated tap water after 48 hrs; format: functional
[27] = molecular target: T2, Acetylcholinesterase; test: (§4) Inhibition of recombinant full length Anopheles gambiae AChE1 expressed in baculovirus-infected Sf9 insect cells using acetylthiocholine iodide as substrate measured over 60 secs by Ellman's method
[28] = molecular target: Acetylcholinesterase (Anopheles gambiae) (UniProt Q869C3); test: as §4
[29] = test system: Aedes aegypti; test: Insecticidal activity against 3rd instar larvae of Aedes aegypti Mombasa assessed as mortality at 500 uM administered via de-chlorinated tap water after 48 hrs (reference value: 0 to 2%); format: functional
[30] = test system: Anopheles gambiae; test: Insecticidal activity against 3rd instar larvae of Anopheles gambiae Kisumu assessed as mortality at 50 uM administered via de-chlorinated tap water after 24 hrs; format: functional; in short: as §3
[31] = test system: Aedes aegypti; test: Inhibition of recombinant full length Aedes aegypti AChE1 expressed in baculovirus-infected Sf9 insect cells at 1 mM using acetylthiocholine iodide as substrate measured over 60 secs by Ellman's method; in short: as §2
[32] = test system: Aedes aegypti; test: Insecticidal activity against five days old adult Aedes aegypti Mombasa assessed as mortality at 10 nmol applied topically on upper part of pronotum after 24 hrs; format: functional
[33] = test system: Aedes aegypti; test: Insecticidal activity against 3rd instar larvae of Aedes aegypti Mombasa assessed as mortality at 50 uM administered via de-chlorinated tap water after 24 hrs; format: functional; in short: as §3
[34] = test system: Aedes aegypti; test: Insecticidal activity against five days old adult Aedes aegypti Mombasa assessed as mortality at 100 mM applied topically on upper part of pronotum after 24 hrs (reference value: 3%); format: functional; details: topical
[35] = test system: Aedes aegypti; test: Insecticidal activity against 3rd instar larvae of Aedes aegypti Mombasa assessed as mortality at 50 uM administered via de-chlorinated tap water after 48 hrs (reference value: 0 to 4%); format: functional
[36] = test system: Anopheles gambiae; test: Insecticidal activity against five days old adult Anopheles gambiae Kisumu assessed as mortality at 100 mM applied topically on upper part of pronotum after 48 hrs (reference value: 15 to 24%); format: functional; details: topical
[37] = Selectivity ratio of IC50 for recombinant human AChE expressed in HEK293F cells to IC50 for recombinant full length Anopheles gambiae AChE1 expressed in baculovirus-infected Sf9 insect cells
In short: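 Ratio of the hAChE IC50 divided by the higher of the AgAChE1 or AaAChE1 IC50. Each IC50 came from an Ellman assay (1 mM acetylthiocholine, 0.2 mM DTNB, pH 7.4, 30 °C) with eight concentrations up to 1 mM, using 2-3 replicates.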

[38] = test system: Anopheles gambiae; test: Insecticidal activity against 3rd instar larvae of Anopheles gambiae Kisumu assessed as mortality at 25 uM administered via de-chlorinated tap water after 24 hrs; format: functional; in short: as §3
[39] = test system: Anopheles gambiae; test: Insecticidal activity against 3rd instar larvae of Anopheles gambiae Kisumu assessed as mortality at 25 uM administered via de-chlorinated tap water after 48 hrs; format: functional
[40] = test system: Anopheles gambiae; test: Insecticidal activity against five days old adult Anopheles gambiae Kisumu assessed as mortality at 6.25 ng applied topically on upper part of pronotum after 24 hrs; format: functional
[41] = test system: Anopheles gambiae; test: Insecticidal activity against five days old adult Anopheles gambiae Kisumu assessed as mortality at 0.1 mM applied topically on upper part of pronotum after 24 hrs (reference value: 0%); format: functional; details: topical
[42] = test system: Anopheles gambiae; test: Insecticidal activity against 3rd instar larvae of Anopheles gambiae Kisumu assessed as mortality at 300 uM administered via de-chlorinated tap water after 48 hrs; format: functional
[43] = test system: Anopheles gambiae; test: Insecticidal activity against 3rd instar larvae of Anopheles gambiae Kisumu assessed as mortality at 300 uM administered via de-chlorinated tap water after 24 hrs; format: functional; in short: as §3
[44] = test system: Aedes aegypti; test: Insecticidal activity against 3rd instar larvae of Aedes aegypti Mombasa assessed as mortality at 300 uM administered via de-chlorinated tap water after 24 hrs; format: functional; in short: as §3
[45] = test system: Anopheles gambiae; test: Insecticidal activity against five days old adult Anopheles gambiae Kisumu assessed as mortality at 0.01 nmol applied topically on upper part of pronotum after 24 hrs; format: functional
[46] = test system: Aedes aegypti; test: Insecticidal activity against 3rd instar larvae of Aedes aegypti Mombasa assessed as mortality at 300 uM administered via de-chlorinated tap water after 48 hrs (reference value: 0%); format: functional
[47] = test system: Acetylcholinesterase (Anopheles gambiae), Q869C3 [G122S]; test: Inhibition of recombinant full length Anopheles gambiae AChE1 G122S mutant expressed in baculovirus-infected Sf9 insect cells up to 1 mM using acetylthiocholine iodide as substrate measured over 60 secs by Ellman's method; in short: as §2
[48] = molecular target: T1, Acetylcholinesterase; test: Inhibition of recombinant human AChE expressed in HEK293F cells up to 1 mM using acetylthiocholine iodide as substrate measured over 60 secs by Ellman's method; details: HEK293; in short: as §2

Row | SMILES | IC50 [1] | IC50 [3] | mortality [4] | IC50 [5] | mortality [6] | inhibition [7] | mortality at 10000 µM [9] | IC50 [12] | IC50 [13] | mortality at 2000 µM [15] | mortality [16] | mortality at 50 µM [17] | mortality at 2000 µM [18] | mortality at 500 µM [19] | mortality at 2000 µM [20] | mortality at 10000 µM [21] | mortality at 10000 µM [22] | mortality at 10000 µM [23] | mortality at 500 µM [24] | mortality [25] | also measured
1 | COc1ccccc1NC(=S)NCCN(C)C | 120 µM | 6 µM | 10% | 50 µM | 8% | 50% | 9% | 7.6 µM | 7.1 µM | 16% | 16% | 7% | 13% | 5% | 8% | 20% | 15% | 10% | 3% | 0% | inhibition [2]: Dose-dependent effect; mortality at 100000 µM [8]: 18%; mortality [10]: 57%; mortality at 2000 µM [11]: 23%; mortality at 100000 µM [14]: 61%; mortality at 500 µM [26]: 3%; IC50 [27]: 7.1 µM; inhibition [28]: Dose-dependent effect; mortality at 500 µM [29]: 7%; mortality at 50 µM [30]: 5%; inhibition [31]: 50%; mortality [32]: 10%; mortality at 50 µM [33]: 7%; mortality at 100000 µM [34]: 10%; mortality at 50 µM [35]: 7%; mortality at 100000 µM [36]: 73%; Ratio IC50 [37]: 17
2 | CNC(=O)Oc1ccccc1OC(C)C [PROPOXUR] |  |  |  |  |  |  |  |  |  |  |  |  |  |  |  |  |  |  |  |  | mortality at 25 µM [38]: 100%; mortality at 25 µM [39]: 100%; mortality [40]: 100%
3 | COc1ccc(NC(=S)NCCN2CCOCC2)cc1Cl | 14 µM | 0.09 µM | 0% | 84 µM | 5% |  | 72% | 0.15 µM | 0.19 µM | 22% | 22% | 3% | 5% | 97% | 5% | 77% | 10% | 3% | 100% | 70% | mortality at 100 µM [41]: 0%; mortality at 300 µM [42]: 100%; mortality at 300 µM [43]: 100%; mortality at 500 µM [26]: 100%; IC50 [27]: 0.12 µM; mortality at 500 µM [29]: 100%; mortality at 50 µM [30]: 1%; mortality at 300 µM [44]: 64%; mortality [45]: 0%; mortality at 300 µM [46]: 80%; mortality at 50 µM [33]: 8%; mortality at 50 µM [35]: 13%; Ratio IC50 [37]: 117
4 | S=C(NCCN1CCOCC1)Nc1ccc(Cl)cc1 |  |  |  |  |  | inactive |  |  |  |  |  |  |  |  |  |  |  |  |  |  | inhibition [47]: inactive; inhibition [48]: inactive; inhibition [31]: inactive
